{"data": "Assay results collected from several papers", "target": "Muscarinic acetylcholine receptor M2 (CHRM2, Homo sapiens, UniProt P08172)", "Sequence (P08172 1-466, as in one of the studies)": "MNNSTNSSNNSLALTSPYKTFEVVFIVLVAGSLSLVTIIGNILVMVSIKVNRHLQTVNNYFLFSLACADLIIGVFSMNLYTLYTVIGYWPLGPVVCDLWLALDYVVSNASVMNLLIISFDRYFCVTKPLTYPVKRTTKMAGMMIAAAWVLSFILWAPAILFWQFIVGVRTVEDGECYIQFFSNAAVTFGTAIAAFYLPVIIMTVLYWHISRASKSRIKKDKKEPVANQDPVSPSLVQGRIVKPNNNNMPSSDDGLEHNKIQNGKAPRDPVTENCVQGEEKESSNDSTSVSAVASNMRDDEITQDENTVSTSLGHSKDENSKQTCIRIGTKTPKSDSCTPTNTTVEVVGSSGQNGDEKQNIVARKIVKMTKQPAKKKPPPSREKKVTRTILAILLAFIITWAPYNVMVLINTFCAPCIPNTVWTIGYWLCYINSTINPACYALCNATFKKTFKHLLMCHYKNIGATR", "note": "Protocols differ between the studies behind these lines."}
{"Compound": "CCn1c(-c2nc3cc(C(=O)N4CCC[C@@H](N)C4)cc(OC)c3n2C)cc2cccnc21", "test": "calcium signal, agonist", "measurement": "EC50", "result": "> 15.8 µM"}
{"Compound": "CC[C@@H]1SC2(CCN(C)CC2)NC1=O", "test": "calcium signal, agonist", "measurement": "EC50", "result": "> 50 µM"}
{"Compound": "Cc1cc(Oc2nccc3occc23)ccc1-c1c(C)c(=O)[nH]c(=O)n1C1CC1", "test": "ligand displacement, radioligand", "measurement": "Ki", "result": "7.7 µM"}
{"Compound": "CCn1c(-c2nc3ccc(C(=O)N4CCCC(N)C4)cc3n2C)cc2ccccc21 (centres unmarked)", "test": "calcium signal, antagonist, fluorescence", "measurement": "IC50", "result": "> 15.8 µM"}
{"Compound": "CCN(C(=O)C1CCN(S(=O)(=O)c2ccc3[nH]ncc3c2)CC1)[C@H](C)c1ccccc1", "test": "calcium signal, agonist", "measurement": "EC50", "result": "> 30 µM"}
{"Compound": "CCCCN1CCC(COC(=O)c2ccc(N)c(OCF)c2)CC1", "test": "cell-free assay, radioligand", "measurement": "Ki", "result": "> 10 µM"}
{"Compound": "COc1ccnc(Oc2ccc(-c3c(C)c(=O)[nH]c(=O)n3C)c(C)c2)c1C(F)(F)F", "test": "ligand displacement, radioligand", "measurement": "Ki", "result": "6.9 µM"}
{"Compound": "CCOCc1nc(O)c(-c2nnc(Cc3ccc(Cl)cn3)o2)c(O)c1-c1c(OC)cccc1OC", "test": "ligand displacement, radioligand", "measurement": "IC50", "result": "> 30 µM"}
